Reference: ChEMBL document CHEMBL1821594, “Synthesis and anticancer evaluation of novel 2-cyclopropylimidazo[2,1-b][1,3,4]-thiadiazole derivatives” (2011)

Key:
BT-549 = test: Antitumor activity against human BT549 cells after 48 hrs by SRB assay; format: functional; details: BT-549, 48 h
In short: (§1)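 Cells grown in RPMI 1640 with 5% FBS and 2 mM L-glutamine and seeded at 5000–40,000 cells/well according to doubling time. They were preincubated 24 h at 37 °C, 5% CO2, then exposed to DMSO-solubilized compound for 48 h. Adherent cells were fixed with cold TCA (10% final), suspension cells with 16% final. Stained with 0.4% SRB; absorbance at 515 nm. Percent growth calculated against time-zero and control plates.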

SK-MEL-28 = test: Antitumor activity against human SK-MEL-28 cells after 48 hrs by SRB assay; format: functional; details: SK-MEL-28, 48 h; in short: as §1
[1] = read-out: LC50 (the source's name)

SMILES: Clc1ccc(-c2nc3sc(C4CC4)nn3c2Br)cc1
- GI50 (BT-549): 4.07 µM
- TGI (BT-549): > 100 µM
- CC50 (BT-549; [1]): > 100 µM
- GI50 (SK-MEL-28): 35.6 µM
- TGI (SK-MEL-28): > 100 µM
- CC50 (SK-MEL-28; [1]): > 100 µM
